Screening results: PubChem, several laboratories
In the library only some 7.2% were active in any assay of this set; here they are far more common.
PostGolgi yeast: growth inhibition of a yeast mutant, post-Golgi transport screen. inhibition, % at 10 µM. post-Golgi transport phenotypic cell assay. 98,000 compounds, 0.9% hits. AID 739;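 further: yeast cells grown in 1536-well plates; yeast grown about 18 h at 30C before absorbance read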
PostGolgi ctrl: inhibits growth of the yeast control strain. 98,000 compounds, 5% hits. AID 738. efflux-deficient yeast background strain, growth absorbance A615, 16 h. inhibition, % at 10 µM
E coli WT exp: blocks growth of wild type E. coli BW25113. growth inhibition, % at 100 µM. 98,000 compounds, 0.15% hits. AID 710. OD600 absorbance;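 active means growth inhibition above about 50% at one test dose, limit read from the data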;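 further: growth measured after 20 h incubation at 37 °C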
tolC growth inh: blocks growth of E. coli BW25113 tolC mutant; 65,000 compounds, 2.2% hits; OD615; growth inhibition, % at 10 µM (by protocol);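 active means growth inhibition at or above a cutoff equal to the mean over every tested compound plus 3 SD, cut at about 60% in these data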;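 further: growth measured after 20 h incubation at 37 °C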
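Test system: E. coli BW25113 ΔtolC::kan bacteria | Medium: Kanamycin-containing LB broth (50 µg/mL) | Dosing: One dose of 10 µM final | Times: 20 h incubation with compound, 37 °C | Detection: Optical density read at 615 nm | Read-out basis: Percent growth inhibition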
PLAP activator: activates human placental alkaline phosphatase; 96,000 compounds, 1.2% hits; P05187; purified PLAP enzyme, luminescent substrate read-out; hits give high values; activation fold at 20 µM; in the data active means activation fold above about 2
Target sequence (P05187 whole entry, looked up): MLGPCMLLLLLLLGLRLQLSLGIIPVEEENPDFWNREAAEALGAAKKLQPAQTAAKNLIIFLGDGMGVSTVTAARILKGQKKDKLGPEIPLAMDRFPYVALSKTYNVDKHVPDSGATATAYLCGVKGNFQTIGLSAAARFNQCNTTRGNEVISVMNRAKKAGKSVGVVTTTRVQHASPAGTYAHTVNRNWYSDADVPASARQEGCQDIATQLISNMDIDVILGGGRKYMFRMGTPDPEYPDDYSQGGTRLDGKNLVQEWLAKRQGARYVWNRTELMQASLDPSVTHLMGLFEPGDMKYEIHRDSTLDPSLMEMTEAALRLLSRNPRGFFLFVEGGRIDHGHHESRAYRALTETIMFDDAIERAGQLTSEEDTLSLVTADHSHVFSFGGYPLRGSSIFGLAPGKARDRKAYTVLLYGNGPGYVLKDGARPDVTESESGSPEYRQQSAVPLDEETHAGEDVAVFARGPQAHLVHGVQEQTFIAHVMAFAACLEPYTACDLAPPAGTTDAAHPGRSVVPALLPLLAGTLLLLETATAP
* marks the source's active call; other numbers are inactive results. Unless noted, no stated cut-off is given here; in the data, active means inhibition above about 30%; inactive means the rest.

Results for Cc1ccc(S(=O)(=O)c2c(N)n(Cc3ccco3)c3nc4ccccc4nc23)cc1C ?
PostGolgi yeast: -0.6; PostGolgi ctrl: 6.0; E coli WT exp: -8.0; PLAP activator: 1.5

How did O=C(CCn1c(=O)oc2ccccc21)N1CCN(C(c2ccccc2)c2ccccc2)CC1 do in these assays?
PostGolgi yeast: 5.2; PostGolgi ctrl: 36.5*; E coli WT exp: -13.0; tolC growth inh: 63.7*; PLAP activator: 1.5

What do the screens show for `COCC(=O)Nc1nc2ccc(C)cc2s1`?
PostGolgi yeast: -2.1; PostGolgi ctrl: 7.0; E coli WT exp: 7.0; tolC growth inh: -7.5; PLAP activator: 1

What do the screens show for `Cc1cc(C)cc(N(CC(=O)NCCSc2ccccn2)S(=O)(=O)c2ccccc2)c1`?
PostGolgi yeast: -3.2; PostGolgi ctrl: 31.0*; E coli WT exp: -20.0; PLAP activator: 1.3

What do the screens show for `CCOc1cc(/C=N/NC(=O)c2cc(C)[nH]n2)ccc1OC(=O)c1ccc([N+](=O)[O-])cc1`?
PostGolgi yeast: 0.8; PostGolgi ctrl: 1.1; E coli WT exp: -4.0; PLAP activator: 1.1

How did CCOC(=O)c1ccc(CNC(=O)c2cc3cccc(OC)c3oc2=O)o1 do in these assays?
tolC growth inh: -3.5

Results for Cc1cc2nc3c(nc2cc1C)C1(C(=O)O)CCC3(C)C1(C)C (stereo not drawn) ?
PostGolgi yeast: -7.5; PostGolgi ctrl: 31.6*; E coli WT exp: -2.0; tolC growth inh: -11.2; PLAP activator: 1.1

Results for CC(=O)N1CCC(N(CCN2CCOCC2)C(=O)Nc2ccc(Cl)c(Cl)c2)CC1 ?
tolC growth inh: 0.5

Results for Cc1ccc(C2=[N+]([O-])C3(CCCCC/C3=N\NC(N)=S)N(O)C2(C)C)o1 (stereo not drawn) ?
PostGolgi yeast: 3.7; PostGolgi ctrl: -2.7; E coli WT exp: -3.0; PLAP activator: 0.9

Results for Cc1cccc(N2CCN(C(=O)Cc3ccc(Br)cc3)CC2)c1C ?
PostGolgi yeast: 17.5; PostGolgi ctrl: 46.3*; E coli WT exp: -5.0; PLAP activator: 0.9

What do the screens show for `O=C(c1ccc(Cl)cc1)c1oc2ccccc2c1CS(=O)c1ccccc1` (stereo not drawn)?
PostGolgi yeast: -3.8; PostGolgi ctrl: 49.4*; E coli WT exp: -7.0; PLAP activator: 0.9

What do the screens show for `Oc1ccc(-c2csc(-c3ccccc3)n2)cc1O`?
PostGolgi yeast: 0.6; PostGolgi ctrl: 59.0*; E coli WT exp: 35.0; PLAP activator: 0.7

How did CSc1ccc(S(=O)(=O)NC2CCCCCC2)cc1 do in these assays?
PostGolgi yeast: -8.6; PostGolgi ctrl: 69.8*; E coli WT exp: 3.0; tolC growth inh: 33.4; PLAP activator: 0.7

How did COc1ccc(-c2n[nH]c(C)c2-c2cc(OC)ccc2O)cc1 do in these assays?
PostGolgi yeast: -1.6; PostGolgi ctrl: 19.3; E coli WT exp: 1.0; PLAP activator: 2*

Results for CC(=O)c1c(C(C)=O)c(C)n(-c2nc(-c3ccc(C)c(C)c3)c(C)s2)c1C ?
PostGolgi yeast: -1.1; PostGolgi ctrl: 47.6*; E coli WT exp: 5.0; PLAP activator: 1.3

Results for CCCCOc1ccc(CNC(=S)N/N=C/c2ccc(OC)c(OC)c2)cc1 ?
PostGolgi yeast: -5.9; PostGolgi ctrl: 33.4*; E coli WT exp: -14.0; PLAP activator: 1.7

How did O=c1c2ccccc2nc(CSc2ncnc3nc[nH]c23)n1-c1cccc(C(F)(F)F)c1 do in these assays?
PostGolgi yeast: -0.6; PostGolgi ctrl: 6.5; E coli WT exp: -5.0; PLAP activator: 2.1*

Results for CCOC(=O)c1c(NC(=O)c2ccc(N3C(=O)C4C5C=CC(C5)C4C3=O)cc2)sc2c1CCCC2 (stereo not drawn) ?
PostGolgi yeast: -2.3; PostGolgi ctrl: 12.0; E coli WT exp: -11.0; PLAP activator: 1.3

How did O=C(COC(=O)c1cccc(S(=O)(=O)N2CCc3ccccc3C2)c1)NCc1ccco1 do in these assays?
PostGolgi yeast: -4.7; PostGolgi ctrl: 43.5*; E coli WT exp: -4.0; tolC growth inh: 6.8; PLAP activator: 0.9

Results for Cc1cc(C(=O)COC(=O)C2=NNC(=O)CC2)c(C)n1-c1cccc(C(F)(F)F)c1 ?
PostGolgi yeast: 5.5; PostGolgi ctrl: 17.3; E coli WT exp: 6.0; PLAP activator: 1.4

What do the screens show for `CCOC(=O)C1(S(=O)(=O)c2ccc(Cl)cc2)CCN(Cc2ccc(C)cc2)CC1`?
PostGolgi yeast: 0.2; PostGolgi ctrl: 14.0; E coli WT exp: -10.0; PLAP activator: 1.3

What do the screens show for `CCn1c(CCC(=O)Nc2nc3c(s2)CCCC3)nc2cc(S(=O)(=O)N(C)C)ccc21`?
PostGolgi yeast: -3.0; PostGolgi ctrl: 33.0*; E coli WT exp: 8.0; tolC growth inh: 11.6; PLAP activator: 1.4

How did Fc1ccc2[nH]c3c(N4CCN(c5ccccc5)CC4)ncnc3c2c1 do in these assays?
PostGolgi yeast: 76.3*; PostGolgi ctrl: 79.5*; E coli WT exp: -5.0; tolC growth inh: 9.1; PLAP activator: 0.8

What do the screens show for `c1ccc2c(c1)c1ccccc1n1c(-c3ccc4c(c3)OCO4)nnc21`?
PostGolgi yeast: 16.1; PostGolgi ctrl: 42.6*; E coli WT exp: -4.0; PLAP activator: 1

How did O=C(Nc1nc2ccccc2n1CCN1CCCCC1)C1CCCCC1 do in these assays?
PostGolgi yeast: 8.8; PostGolgi ctrl: 7.7; E coli WT exp: 4.0; PLAP activator: 1.6

What do the screens show for `Cc1ccc2c(c1)c1c3n2CCN(C(=O)C2CC2)C3CCC1` (stereo not drawn)?
PostGolgi yeast: 8.8; PostGolgi ctrl: 25.6; E coli WT exp: 5.0; tolC growth inh: 39.6; PLAP activator: 1.4

What do the screens show for `Cc1cc(NC(=O)Cn2nnc3sc4c(c3c2=O)CCCC4)no1`?
PostGolgi yeast: 0.3; PostGolgi ctrl: -2.7; E coli WT exp: -8.0; tolC growth inh: -2.6; PLAP activator: 0.8

What do the screens show for `Cc1c(C(=O)OC2CCCCC2)sc2nc[nH]c(=O)c12`?
PostGolgi yeast: 2.7; PostGolgi ctrl: 59.3*; E coli WT exp: 5.0; tolC growth inh: 31.9; PLAP activator: 1

How did COc1ccc(OC)c2c(C)cc(N3CCN(C(=O)c4ccc(F)cc4)CC3)nc12 do in these assays?
PostGolgi yeast: 14.6; PostGolgi ctrl: 23.2; E coli WT exp: -8.0; tolC growth inh: 21.7; PLAP activator: 1.6

What do the screens show for `CCCCc1ccc(NC(=O)c2c(C)noc2C)cc1`?
PostGolgi yeast: 1.7; PostGolgi ctrl: 9.3; E coli WT exp: -10.0; tolC growth inh: 19.0; PLAP activator: 2*

How did CCNc1nc(CC)nc2c1oc1ccccc12 do in these assays?
PostGolgi yeast: -11.9; PostGolgi ctrl: 5.3; E coli WT exp: -1.0; tolC growth inh: 8.0

How did Cc1ccc(N=c2ssnc2Cl)cc1 do in these assays?
PostGolgi yeast: -5.9; PostGolgi ctrl: -10.3; E coli WT exp: 20.0; PLAP activator: 1.1

Results for O=C1CCC(C(=O)O)(c2ccccc2)C1 (stereo not drawn) ?
PostGolgi yeast: -2.1; PostGolgi ctrl: 1.4; E coli WT exp: -3.0; tolC growth inh: -25.4; PLAP activator: 1

What do the screens show for `CN1CCc2c(C#N)c(N3CCCCC3)nc(NCc3ccccc3)c2C1`?
PostGolgi yeast: 26.5; PostGolgi ctrl: 47.8*; E coli WT exp: 13.0; tolC growth inh: 6.5; PLAP activator: 1.1
